As a reminder, the IC50 is the concentration needed to halve the response being measured. A lower IC50 goes with higher potency. As a reminder, the inhibition is how much of the control response was suppressed.

The record followed here is ChEMBL document CHEMBL1132221, “Isoxazolo-[3,4-d]-pyridazin-7-(6H)-one as a potential substrate for new aldose reductase inhibitors” (J Med Chem, 1999).

For assay [1], the target named is T1, Aldo-keto reductase family 1 member B1 (Bos taurus, UniProt P16116). The assay is described as follows: In vitro inhibitory activity against Aldose reductase 2 obtained from calf lenses.
Assay [2] addresses Aldo-keto reductase family 1 member B1 (Bos taurus) (UniProt P16116). The assay is described as follows: In vitro inhibitory activity against Aldose reductase 2 obtained from calf lenses at a concentration of 82 uM. The method, boiled down:
(§1)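 Calf lens ALR2 purified by DE52, Orange Matrex affinity and Sephadex G75 chromatography. Inhibitor in DMSO (1% final) added to a 37 °C reaction with 4.7 mM D,L-glyceraldehyde and 0.11 mM NADPH in 0.25 M sodium phosphate pH 6.8 containing 0.38 M ammonium sulfate. Activity followed as absorbance change at 340 nm, corrected with a blank lacking substrate.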

Assay [3] addresses T1, Aldo-keto reductase family 1 member B1. The assay can be described thus: In vitro inhibitory activity against aldose reductase (ALR2) obtained from calf lenses. In outline: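 ALR2 purified from calf lens: homogenate in pH 7 phosphate buffer with 5 mM DTT, then DE52 ion exchange, Orange Matrex affinity and Sephadex G75. Assay at 37 °C, 4.7 mM D,L-glyceraldehyde, 0.11 mM NADPH, 0.25 M sodium phosphate pH 6.8 with 0.38 M ammonium sulfate, 1% DMSO. NADPH oxidation read at 340 nm against a substrate-free blank.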

Assay [4] addresses Aldo-keto reductase family 1 member B1 (Bos taurus) (UniProt P16116). The assay is described as follows: In vitro inhibitory activity against Aldose reductase 2 obtained from calf lenses at a concentration of 142 uM. The method, boiled down:
as §1

The target is the same in assay [5]. The assay can be described thus: In vitro inhibitory activity against Aldose reductase 2 obtained from calf lenses at a concentration of 16 uM. In outline: as §1
For assay [6] the target is unchanged. The assay is described as follows: In vitro inhibitory activity against Aldose reductase 2 obtained from calf lenses at a concentration of 190 uM. The method, boiled down: as §1
Assay [7] has the same target. The assay is described as follows: In vitro inhibitory activity against Aldose reductase 2 obtained from calf lenses at a concentration of 94 uM. The method, boiled down:
as §1

Regarding `Cc1onc2c(=O)n(CC(=O)O)nc(-c3ccc([N+](=O)[O-])cc3)c12`, half-maximal inhibition in assay [1] (IC50) was put at 4.76 µM.

On to `Cc1onc2c(=O)n(CC(=O)O)nc(-c3ccc(Cl)cc3)c12`, for which 3.72 µM corresponded to half-maximal inhibition in assay [1] (IC50). On the same count and under the same terms, the figure for `CCC(C(=O)O)n1nc(-c2ccccc2)c2c(C)onc2c1=O` (configuration not stated) is 75 µM; for `Cc1onc2c(=O)n(CCCC(=O)O)nc(-c3ccc(Cl)cc3)c12` it is 10.4 µM. In assay [2], `Nc1cc(-c2ccccc2)nn(CC(=O)O)c1=O` registered an inhibition of 36%. The compound `Cc1onc2c(=O)n(C/C=C/C(=O)O)nc(-c3ccccc3)c12` came in with an IC50 in assay [3] of 107 µM.

`CC(=O)c1c(-c2ccccc2)nn(CCC(=O)O)c(=O)c1N` showed an inhibition in assay [4] of 27%. The compound `CC(=O)c1c(-c2ccccc2)nn(CC(=O)O)c(=O)c1N` gave an IC50 in assay [3] of 154 µM. The same measure, in the same setting: the figure for `CC(=O)c1c(C)nn(CC(=O)O)c(=O)c1N` is 210 µM. Turning to `O=C(O)Cn1nc(-c2ccccc2)cc(NCCc2ccccn2)c1=O`, the midpoint of inhibition in assay [1], the IC50, lay at 157 µM. The same measure, in the same setting: the figure for `CC(=O)c1c(-c2ccccc2)nn(CC(=O)O)c(=O)c1NCCc1ccccc1` is 93.9 µM. The same measure, in the same setting: then `Cc1nn(CC(=O)O)c(=O)c2noc(C)c12`, with 42 µM; and `CCCC(C(=O)O)n1nc(-c2ccccc2)c2c(C)onc2c1=O` (configuration not stated), with 114 µM; and `Cc1onc2c(=O)n(CCCCC(=O)O)nc(-c3ccccc3)c12`, with 28.4 µM. The same measure, in the same setting: the figure for `Cc1onc2c(=O)n(CCC(=O)O)nc(-c3ccccc3)c12` is 65.2 µM; for `O=C(O)Cn1nc(-c2ccccc2)cc(NCCc2ccccc2)c1=O` it is 68.5 µM; for `Cc1onc2c(=O)n(CC(=O)O)nc(-c3ccccc3[N+](=O)[O-])c12` it is 6.06 µM. Compound `CC(=O)c1c(-c2ccccc2)nn(CC(=O)O)c(=O)c1NCc1ccc(Cl)cc1` registered an IC50 in assay [1] of 36.5 µM. The same measure, in the same setting: then `Cc1onc2c(=O)n(C(C)C(=O)O)nc(-c3ccccc3)c12` (configuration not stated), with 76.8 µM; and `Cc1onc2c(=O)n(CC(=O)O)nc(-c3ccccc3)c12`, with 12.7 µM. Still for that read-out and setting: the figure for `Cc1nn(CCCC(=O)O)c(=O)c2noc(C)c12` is 65.1 µM; for `C[c-]1[o+]nc2c(=O)n(CC(=O)O)nc(-c3cccc([N+](=O)[O-])c3)c21` it is 4.46 µM. As for `Cc1onc2c(=O)n(CCCC(=O)O)nc(-c3ccccc3)c12`, half-maximal inhibition in assay [1] (IC50) required 20.2 µM. The compound `Cc1c(-c2nc3cc(C(F)(F)F)ccc3s2)nc2c(O)n(CC(=O)O)nc(-c3ccccc3)c1-2` had a 50% inhibitory concentration (IC50) in assay [1] of 97.9 µM. As to `CC(=O)c1c(-c2ccccc2)nn(CC(=O)O)c(=O)c1Nc1ccccc1`, the inhibition in assay [5] came out at 12%.

For the compound `Cc1nn(CCC(=O)O)c(=O)c2noc(C)c12`, the inhibition in assay [6] amounted to 28%. The compound `Cc1onc2c(=O)n(CCC(=O)O)nc(-c3ccc(Cl)cc3)c12` registered an IC50 in assay [1] of 34.8 µM.

The compound `CC(=O)c1c(-c2ccccc2)nn(CC(=O)O)c(=O)c1Nc1ccc(Cl)cc1` had an inhibition in assay [7] of 27%. For `CC(=O)c1c(-c2ccccc2)nn(CCCC(=O)O)c(=O)c1N`, in assay [1], the midpoint of inhibition, the IC50, lay at 37 µM. Same read-out and setting: the figure for `CC(=O)c1c(-c2ccccc2)nn(CC(=O)O)c(=O)c1NCc1ccccc1` is 27.6 µM.

In assay [1], `CC(=O)c1c(-c2ccccc2)nn(CC(=O)O)c(=O)c1Nc1ccc(Br)cc1` displayed a concentration for half-maximal inhibition (IC50) of 133 µM. On the same count and under the same terms, then `O=C(O)Cn1nc(-c2ccccc2)cc(NCc2ccccc2)c1=O`, with 48.8 µM.
